# High-throughput results from PubChem.
# CYP2C19 act: increases human CYP2C19 enzyme activity | activation factor at 5 µM | recombinant CYP2C19, luciferin-H EGE luminescence; hits give high values; 0 = fully inhibited enzyme, 1 = untreated enzyme | 96,000 tested, under 10 active | AID 1025;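 active = activation factor of at least 2 at 5 µM in the primary screen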;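 also: 0 = wells with 2.5 mM tranylcypromine and 1 = vehicle-only wells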
# Target sequence (P33261 whole entry, looked up): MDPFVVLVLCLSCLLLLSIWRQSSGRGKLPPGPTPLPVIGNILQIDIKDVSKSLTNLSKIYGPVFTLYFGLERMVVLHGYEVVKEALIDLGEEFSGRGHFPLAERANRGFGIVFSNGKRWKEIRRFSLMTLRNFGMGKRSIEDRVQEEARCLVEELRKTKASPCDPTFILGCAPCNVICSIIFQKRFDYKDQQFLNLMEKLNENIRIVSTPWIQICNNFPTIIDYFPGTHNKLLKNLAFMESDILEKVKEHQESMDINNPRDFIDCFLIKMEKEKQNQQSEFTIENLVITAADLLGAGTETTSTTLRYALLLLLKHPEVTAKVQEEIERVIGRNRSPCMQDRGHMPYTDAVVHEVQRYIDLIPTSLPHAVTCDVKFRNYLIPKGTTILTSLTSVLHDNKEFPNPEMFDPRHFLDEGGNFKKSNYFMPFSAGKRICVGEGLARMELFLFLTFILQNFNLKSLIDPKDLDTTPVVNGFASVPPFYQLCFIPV
# Cav3 T inh: blocks human Cav3.2 T-type calcium channel. O95180. Cav3.2-expressing cells, Fluo-4 calcium fluorescence FDSS; hits give low values. B-score at 10 µM. 4% of 100,000 active. AID 449739;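 active = single-dose well whose peak fluorescence ratio is a statistical outlier from its plate by either plate-standardised score or position-corrected B-score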
# CYP2C9 inhib: blocks human cytochrome P450 2C9 | P11712 | inhibition, % at 5 µM | 20% of 96,000 active | CYP2C9 Supersomes, luciferin-H conversion, luminescence;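 active = blocking of liver enzyme CYP2C9 beyond about 50% at 5 µM, limit read from the data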
# CYP2C9 act: increases human cytochrome P450 2C9 activity | AID 1024 | recombinant CYP2C9, luciferin-H conversion, luminescence; hits give high values; factor 1 = untreated enzyme, 0 = blocked | P11712 | 1.4% of 96,000 active | activation factor at 5 µM;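 active = activation factor of 2 or more for CYP2C9 at a 5 µM dose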;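 also: 0 = sulfaphenazole-blocked wells and 1 = vehicle-only wells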
# CYP2C19 inh: blocks human cytochrome P450 2C19; P33261; CYP2C19 Supersomes, luciferin-H EGE luminescence, 30 min; inhibition, % at 5 µM; 21% of 96,000 active; AID 778;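 active = CYP2C19 inhibition above a set limit at 5 µM in the primary screen, cut at about 50% in these data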;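 also: plate controls were negative control wells for no effect and 2.5 mM tranylcypromine positive control for full effect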
# HIV Rev-RRE inh: HIV Rev-RRE protein-RNA interaction inhibition. P05866. Rev peptide-RRE RNA binding, FRET. inhibition, % at 8 µM. 0.79% of 97,000 active. AID 704;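 active = inhibition above the screen-wide mean plus 3 SD, cut at about 35% in these data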;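 also: 0% = median DMSO wells and 100% = median Neomycin B control wells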
# Target sequence (P05866 whole entry, looked up): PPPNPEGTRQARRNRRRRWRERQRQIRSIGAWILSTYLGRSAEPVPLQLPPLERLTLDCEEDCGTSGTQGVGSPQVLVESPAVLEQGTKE
#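 Test system: labelled RRE RNA duplex and labelled Rev peptide. Times: 5 min compound–RNA preincubation, then 15 min with peptide, 25 °C. Doses: single-dose 8 µM. Measured by: FRET, excitation 480 nm, emission 540 nm donor and 671 nm acceptor. Measure: % inhibition of FRET ratio versus controls.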
# Starred values were filed as active, the others as inactive; . = no result given. The list is not random: actives were taken first. Their share in the collection is about 27%.
SMILES,CYP2C19 act,Cav3 T inh,CYP2C9 inhib,CYP2C9 act,CYP2C19 inh,HIV Rev-RRE inh
O=C(NCC(=O)N(CC1CCCO1)C1(C(=O)NC2CCCCC2)CCCCC1)c1ccccc1 (configuration not stated),1,.,-2,1,-2,3
Cc1ccc(S(=O)(=O)N2CCOCC2)cc1C(=O)O,1,0.36,-1,1,-3,.
CCC(C)OC(=O)C1=C(C)O[C@]23OC(N)=C(C#N)[C@]12C(=O)c1ccccc13 (some centres not stated),.,-2.9,.,.,.,20
CSc1ccc(S(=O)(=O)NCc2ccc(Cl)cc2Cl)cc1,0.1,-0.16,-136,2.4*,86*,19
CCOC(=O)C1CCCN(Cc2ccc(OCC)cc2)C1 (configuration not stated),0.2,-0.014,-5,1,76*,-1
COC(=O)/C=C/S(=O)(=O)c1ccc(NC(C)=O)cc1,1,1.2,1,1,-1,10
O=C(CN(CCc1ccccc1)C(=O)CNS(=O)(=O)c1ccc(F)cc1)NCC1CCCO1 (configuration not stated),0.6,-0.23,6,0.9,40,0
Cc1ccc(CNC(=O)c2cnc(-c3ccccn3)nc2C(F)(F)F)cc1,0.8,0.00059,44,0.6,18,5
CC(C)COC(=O)Cn1cnc2ccc(Br)cc2c1=O,0.1,-0.35,56*,0.4,91*,9
Cn1c(=O)c2c(nc(CN3CCN(Cc4ccccc4)CC3)n2Cc2ccccc2)n(C)c1=O,0.6,1.6,9,0.9,38,.
COC(=O)C(C)Sc1ccc2nnc(-c3ccc(F)cc3)n2n1 (configuration not stated),0.9,1.8,35,0.6,5,4
COc1ccc(OC)c(S(=O)(=O)NCc2cccnc2)c1,0.9,-0.55,-30,1.3,13,11
CCn1c(NC(=O)c2ccco2)c(-c2ccccc2Cl)c(=O)c2ccccc21,1,-0.23,6,0.9,-1,4
CSC1=NC2C(N1)N(C)C(=O)N2C (configuration not stated),1.1,0.41,-18,1.2,-12,6
Cc1ccc(SC(C)c2nc(-c3ccccc3)no2)cc1 (configuration not stated),0.1,-0.045,85*,0.2,90*,22
CCOC(=O)CSc1nc2ccc(NC(C)=O)cc2s1,0.4,-0.33,72*,0.3,57*,2
COC(=O)COc1ccc(S(=O)(=O)N2CCOCC2)cc1C,0.8,1,-11,1.1,18,7
CN(NC(N)=O)c1ncc(C(F)(F)F)cc1Cl,0.9,1.7,0,1,5,7
COC(=O)CC1SC(=O)NC1=Nc1cccc(C)c1 (configuration not stated),0.9,0.23,12,0.9,12,6
CCOc1cccc2c1OC1(C)CC2NC(=O)N1c1ccc(OC)cc1 (configuration not stated),1,0.19,9,0.9,4,6
COc1ccc(C2C(C#N)=C(N)OC3=C2C(=O)CC(C)(C)C3)c(OC)c1OC (configuration not stated),0.6,1.2,71*,0.3,40,.
Cc1ccc(S(=O)(=O)Nc2ccc3c(c2)nc(CN2CCCC2)n3C)cc1,1,0.29,4,1,0,0
CCCc1nnc(NC(=O)CN2C(=O)c3ccccc3C2=O)s1,1.1,0.0059,9,0.9,-14,0
C/C(N)=C(/C#N)C(=O)COC(=O)c1cc(C)n(-c2ccc(F)cc2)c1C,0.4,-3.2,42,0.6,59*,3
O=C1N(c2ccccc2)C2CS(=O)(=O)CC2N1c1ccc(Br)cc1 (configuration not stated),0.8,-2.4*,23,0.8,15,6
SMILES,CYP2C19 act,Cav3 T inh,CYP2C9 inhib,CYP2C9 act,CYP2C19 inh,HIV Rev-RRE inh
COc1ccc(NC(=O)CC2C(=O)N(c3cccc(OC)c3)C(=O)N2CCC(C)C)cc1 (configuration not stated),0.3,-0.61,62*,0.4,66*,9
Cc1ccc(S(=O)(=O)N2CCC(=O)N(C(COCc3cccc(Cl)c3)C(C)C)CC2)cc1 (configuration not stated),.,-2.1,.,.,.,.
CCOC(=O)CNc1nnc(SCC(=O)OCC)[nH]c1=O,1,-0.31,2,1,5,5
CCNC(=S)NC1CC2CCC(C1)N2Cc1ccccc1 (configuration not stated),0.5,0.29,9,0.9,52*,4
CCCn1nnnc1NC(=O)CSc1ccc(Cl)cc1,0.2,0.032,66*,0.3,82*,7
CCCn1nc(NS(C)(=O)=O)c2cc3cccc(C)c3nc21,0.7,-1.2,65*,0.3,32,6
Cc1nc(CCNS(=O)(=O)c2cccs2)cs1,0.7,-0.051,-12,1.1,34,4
O=C1Nc2ccccc2/C1=N\c1sc2c(c1C(=O)Nc1ccccc1)CCCC2,.,-0.62,.,.,.,3
COc1ccc2cc(CN(CC3CCCO3)S(=O)(=O)c3ccccc3Cl)c(=O)[nH]c2c1 (configuration not stated),0.4,.,99*,0,58*,5
CCC(C)c1ccc(O)c(NC(=O)c2cncc(Br)c2)c1 (configuration not stated),0.6,-2.4,50*,0.5,39,6
CCOC(=O)N1CCC(N2Cc3cccc(C(=O)Nc4ccc(CC)cc4)c3C2=O)CC1,0.1,0.018,100*,0,94*,9
O=C(Nc1cccc(S(=O)(=O)c2cccc(NC(=O)C3CC3)c2)c1)C1CC1,0,-0.062,60*,0.4,99*,2
O=C(CSc1nnnn1-c1ccccc1)NCc1cccs1,0.2,-0.12,7,0.9,83*,4
COC(=O)c1ccc(Oc2c(C)oc3c(CN4CCN(C)CC4)c(O)ccc3c2=O)cc1,0.9,-2.4,4,1,6,3
CCCCN1C(=O)c2ccc(C(=O)NC3=NCCS3)cc2C1=O,0.6,-0.37,72*,0.3,43,2
O=C(CCn1c(=O)c2ccccc2n(Cc2ccccc2)c1=O)NCc1ccc2c(c1)OCO2,0.5,.,34,0.7,52*,4
O=C(c1ccc(Cl)c(Cl)c1)N1CCC(=O)N(C(COCc2ccc(Cl)cc2)Cc2ccccc2)CC1 (configuration not stated),.,-2.2,.,.,.,.
N#C/C(=C\c1ccc(-c2ccccc2)o1)C(=O)Nn1cnnc1,0.1,0.5,99*,0,92*,4
CCOC(=O)COc1ccc2c(c1)C(=O)CC1(CCN(C(C)=O)CC1)O2,1.1,1,-1,1,-7,4
CC(C)C(=O)Nc1ccc(NC(=O)c2cc3ccccc3o2)cc1,0.8,-0.26,50,0.5,24,5
Cc1ccccc1NS(=O)(=O)c1cc(C(=O)NCCSC2CCCCC2)ccc1C,0.6,-4.4*,63*,0.4,42,10
Cc1ccc(S(=O)(=O)N(C)CC(=O)Nc2nc3ccccc3s2)cc1,0.8,-0.99,2,1,16,9
COc1ccc(CCNS(=O)(=O)c2cccc(F)c2)cc1OC,0.5,0.68,51*,0.5,51*,-2
Cc1cc(C(=O)Nc2ccc3c(c2)OCCO3)c(C)o1,0.8,-0.021,-16,1.2,23,10
